Some results are limits rather than exact numbers.

Consider 22 compounds from ChEMBL document CHEMBL1158589, “Benzimidazole and imidazole inhibitors of histone deacetylases: Synthesis and biological activity” (Bioorg Med Chem Lett, 2010).

The target in one assay is T1, Histone deacetylase 8 (Homo sapiens, UniProt Q9BY41).
T1 sequence (Q9BY41 whole entry): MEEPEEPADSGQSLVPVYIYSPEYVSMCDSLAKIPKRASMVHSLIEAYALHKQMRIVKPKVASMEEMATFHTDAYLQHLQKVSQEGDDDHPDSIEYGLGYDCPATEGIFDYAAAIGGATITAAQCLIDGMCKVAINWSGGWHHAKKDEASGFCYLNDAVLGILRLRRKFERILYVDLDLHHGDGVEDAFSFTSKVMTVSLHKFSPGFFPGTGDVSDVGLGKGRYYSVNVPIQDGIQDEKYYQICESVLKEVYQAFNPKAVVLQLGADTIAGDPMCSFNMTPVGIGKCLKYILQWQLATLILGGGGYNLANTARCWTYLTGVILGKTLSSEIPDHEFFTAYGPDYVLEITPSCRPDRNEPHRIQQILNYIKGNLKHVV
Description: Inhibition of human recombinant HDAC8.

Assay [1] addresses T2, Protein deacetylase HDAC6 (Homo sapiens, UniProt Q9UBN7).
T2 sequence (Q9UBN7 whole entry): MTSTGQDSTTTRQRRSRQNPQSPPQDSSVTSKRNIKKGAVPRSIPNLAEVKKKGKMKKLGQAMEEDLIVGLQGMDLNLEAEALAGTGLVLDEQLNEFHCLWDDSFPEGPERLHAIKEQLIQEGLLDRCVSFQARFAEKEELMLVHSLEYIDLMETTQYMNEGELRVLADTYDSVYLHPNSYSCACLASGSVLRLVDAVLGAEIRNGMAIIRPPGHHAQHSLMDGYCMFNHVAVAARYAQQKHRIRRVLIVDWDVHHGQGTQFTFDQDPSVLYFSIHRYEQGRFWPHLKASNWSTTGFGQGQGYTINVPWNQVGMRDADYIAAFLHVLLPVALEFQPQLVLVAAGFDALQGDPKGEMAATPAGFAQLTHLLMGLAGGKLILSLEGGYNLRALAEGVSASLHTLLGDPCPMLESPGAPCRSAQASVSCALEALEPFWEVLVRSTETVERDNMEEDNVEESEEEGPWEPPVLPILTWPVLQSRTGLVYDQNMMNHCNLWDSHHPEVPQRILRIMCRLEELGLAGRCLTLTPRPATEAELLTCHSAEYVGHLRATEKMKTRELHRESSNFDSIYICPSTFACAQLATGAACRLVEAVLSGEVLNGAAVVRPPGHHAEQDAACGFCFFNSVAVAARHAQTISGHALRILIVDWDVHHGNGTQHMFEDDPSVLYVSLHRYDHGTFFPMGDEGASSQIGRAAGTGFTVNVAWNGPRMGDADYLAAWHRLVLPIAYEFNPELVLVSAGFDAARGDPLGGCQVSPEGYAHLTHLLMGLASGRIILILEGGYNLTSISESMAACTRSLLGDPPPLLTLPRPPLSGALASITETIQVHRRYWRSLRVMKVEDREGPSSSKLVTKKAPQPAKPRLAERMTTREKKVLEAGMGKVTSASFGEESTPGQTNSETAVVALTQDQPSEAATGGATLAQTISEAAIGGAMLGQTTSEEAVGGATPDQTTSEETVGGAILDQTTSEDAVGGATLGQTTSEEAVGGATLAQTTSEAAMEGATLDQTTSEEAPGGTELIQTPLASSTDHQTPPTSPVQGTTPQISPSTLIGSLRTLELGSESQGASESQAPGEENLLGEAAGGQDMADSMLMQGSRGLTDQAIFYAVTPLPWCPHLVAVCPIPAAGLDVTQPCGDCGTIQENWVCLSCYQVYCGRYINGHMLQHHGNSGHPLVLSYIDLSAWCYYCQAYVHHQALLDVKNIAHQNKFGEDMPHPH
Description: Inhibition of human recombinant HDAC6. In short, it runs like this:
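Purified recombinant human HDAC-2 or HDAC-6 at known enzyme concentration with tBOC(Ac)-Lys-AMC as substrate. IC50 is the mean of at least three experiments.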

In a further assay the test system is A549. Description: Cytotoxicity against human A549 cells assessed as NADH level after 72 hrs by MTS cells. The assay is classed as functional, cell-based. Particulars: A549, 72 h. In short, it runs like this: (§1)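 Human A549 lung, HL60 leukemia and PC3 prostate cancer lines incubated with compound for 72 h. Viability read by MTS colorimetric assay from remaining NADH; EC50 calculated; mean of at least two experiments.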

For another assay, the system named is PC-3. Description: Cytotoxicity against human PC3 cells assessed as NADH level after 72 hrs by MTS cells. The assay is classed as functional, cell-based. Conditions: PC-3, 72 h. The gist of the method: as §1
A further assay deals with HL-60. Description: Cytotoxicity against human HL60 cells assessed as NADH level after 72 hrs by MTS cells. Particulars: HL-60, 72 h. The format is functional, cell-based. The gist of the method: as §1

Usually IC50 stands for the midpoint of a concentration-inhibition curve. As usually defined, the EC50 is the concentration giving half of the maximal effect. As for `Cc1nc(-c2cccc(/C=C/C(=O)NO)c2)n(CCc2ccccc2)c1Cc1ccccc1`, the IC50 on Histone deacetylase 8 was determined as 20 nM; in assay [1], 50 nM. The figures for the EC50 in the assay on A549, in the assay on PC-3 and in the assay with HL-60 were 300 nM, 200 nM and 50 nM, respectively.

In the case of `CC(C)N(CCn1c(-c2cccc(/C=C/C(=O)NO)c2)nc2ccccc21)C(C)C`, the IC50 at Histone deacetylase 8 was 200 nM; in assay [1] it was 100 nM. Also, the EC50 with A549 was 5000 nM; in the assay on PC-3, 3100 nM; in the assay with HL-60, 5000 nM.

As for `Cc1nc(-c2cccc(/C=C/C(=O)NO)c2)n(CCN2CCOCC2)c1-c1ccccc1`, the IC50 came out at 79 nM on Histone deacetylase 8 and 120 nM in assay [1]. Further, the EC50 with A549 amounted to 4000 nM; in the assay on PC-3 it was 1000 nM; in the assay with HL-60 it was 300 nM.

Take `CC(C)n1c(-c2cccc(/C=C/C(=O)NO)c2)nc2ccccc21`: the half-maximal inhibitory concentration (IC50) at Histone deacetylase 8 worked out at 40 nM; in assay [1] it was 100 nM. Moreover, the EC50 with A549 is 5000 nM; with PC-3, 2500 nM; with HL-60 it was 1000 nM.

Consider `COc1ccc(-n2c(-c3cccc(/C=C/C(=O)NO)c3)nc3ccccc32)cc1`, for which the IC50 (on Histone deacetylase 8; in assay [1]) was 63 nM each time. For the same compound, the EC50 with A549 was 4000 nM; in the assay with PC-3 it was 1200 nM; in the assay on HL-60, 500 nM.

Turning to `Cc1c(-c2ccccc2)nc(-c2cccc(/C=C/C(=O)NO)c2)n1[C@@H]1CCCN(C)C1`, the concentration for half-maximal inhibition (IC50) stood at 50 nM on Histone deacetylase 8 and 63 nM in assay [1]. The EC50 in the assay with A549 came to 600 nM; with PC-3, 100 nM; with HL-60, 40 nM.

With `Cc1c(Cc2ccccc2)nc(-c2cccc(/C=C/C(=O)NO)c2)n1CCN1CCOCC1`, the IC50 came to 50 nM on Histone deacetylase 8 and 79 nM in assay [1]. For the same compound, the values for the EC50 in the assay on A549, in the assay with PC-3 and with HL-60 were 4000 nM, 1000 nM and 300 nM, respectively.

For `O=C(/C=C/c1cccc(-c2nc3ccccc3n2CC2CCNCC2)c1)NO`, the figures for the IC50 (on Histone deacetylase 8; in assay [1]) were 310 nM and 200 nM, respectively. Moreover, the half-maximal effective concentration (EC50) in the assay on A549, with PC-3 and with HL-60 was over 50000 nM each time.

For `CCN(CC)CCn1c(-c2cccc(/C=C/C(=O)NO)c2)nc2ccccc21`, the figures for the IC50 (on Histone deacetylase 8; in assay [1]) were 63 nM and 79 nM, respectively. Also, the EC50 with A549 turned out to be 4000 nM; with PC-3 it was 1200 nM; in the assay with HL-60 it was 800 nM.

For `C[C@@H](c1ccccc1)n1c(-c2cccc(/C=C/C(=O)NO)c2)nc2ccccc21`, the 50% inhibitory concentration (IC50) is 16 nM on Histone deacetylase 8 and 63 nM in assay [1]. Further, the EC50 in the assay with A549 worked out at 31000 nM; with PC-3, 16000 nM; in the assay with HL-60, 3100 nM.

Turning to `CN1CCCC(n2c(-c3cccc(/C=C/C(=O)NO)c3)nc3ccccc32)C1` (racemic), the IC50 amounted to 160 nM at Histone deacetylase 8 and 79 nM in assay [1]. Also, the values for the EC50 in the assay on A549, with PC-3 and in the assay on HL-60 were 500 nM, 100 nM and 80 nM, respectively.

Turning to `CCN1CCC[C@@H](n2c(-c3cccc(/C=C/C(=O)NO)c3)nc(C)c2-c2ccccc2)C1`, the IC50 at Histone deacetylase 8 came to 50 nM; in assay [1], 79 nM. In addition, the EC50 in the assay on A549 came to 300 nM; with PC-3, 80 nM; with HL-60 it was 40 nM.

As to `CN(C)CCn1c(-c2cccc(/C=C/C(=O)NO)c2)nc2ccccc21`, the IC50 turned out to be 160 nM at Histone deacetylase 8 and 79 nM in assay [1]. The figures for the EC50 with A549, in the assay on PC-3 and with HL-60 were 7900 nM, 2500 nM and 1000 nM, respectively.

As to `CCN1CCC[C@@H](n2c(-c3cccc(/C=C/C(=O)NO)c3)nc(C)c2C)C1`, the IC50 on Histone deacetylase 8 came to 100 nM; in assay [1] it was 120 nM. Also, the EC50 in the assay on A549 was 300 nM; in the assay on PC-3, 80 nM; with HL-60, 40 nM.

Consider `O=C(/C=C/c1cccc(-c2nc3ccccc3n2C2CCCNC2)c1)NO` (racemic), for which the half-maximal inhibitory concentration (IC50) on Histone deacetylase 8 turned out to be 160 nM; in assay [1] it was 40 nM. The EC50 is 2500 nM in the assay with A549, 500 nM in the assay with PC-3 and 300 nM in the assay with HL-60.

As to `O=C(/C=C/c1cccc(-c2nc3ccccc3n2-c2ccc(Cl)cc2)c1)NO`, the IC50 on Histone deacetylase 8 stood at 50 nM; in assay [1], 100 nM. Besides, the EC50 in the assay on A549 worked out at 6300 nM; in the assay on PC-3 it was 2500 nM; with HL-60 it was 800 nM.

Consider `Cc1nc(-c2cccc(/C=C/C(=O)NO)c2)n(CCN2CCOCC2)c1Cc1ccccc1`, for which the IC50 at Histone deacetylase 8 amounted to 63 nM; in assay [1], 79 nM. The EC50 is 2500 nM in the assay with A549, 600 nM with PC-3 and 200 nM in the assay on HL-60.

Regarding `Cc1nc(-c2cccc(/C=C/C(=O)NO)c2)n(CCc2ccccc2)c1C`, the IC50 is 31 nM at Histone deacetylase 8 and 63 nM in assay [1]. Further, the EC50 in the assay on A549 was found to be 400 nM; with PC-3, 200 nM; in the assay on HL-60 it was 80 nM.

Turning to `O=C(/C=C/c1cccc(-c2nc3ccccc3[nH]2)c1)NO`, the IC50 on Histone deacetylase 8 worked out at 63 nM; in assay [1], 100 nM. Moreover, the EC50 is 25000 nM in the assay on A549, 10000 nM in the assay on PC-3 and 3100 nM with HL-60.

In the case of `C[C@H](c1ccccc1)n1c(-c2cccc(/C=C/C(=O)NO)c2)nc2ccccc21`, the IC50 came out at 20 nM on Histone deacetylase 8 and 40 nM in assay [1]. Further, the EC50 amounted to 16000 nM in the assay with A549, 10000 nM with PC-3 and 3100 nM in the assay with HL-60.

Turning to `Cc1nc(-c2cccc(/C=C/C(=O)NO)c2)n([C@@H]2CCCN(C)C2)c1-c1ccccc1`, the values for the IC50 (on Histone deacetylase 8; in assay [1]) were 100 nM and 79 nM, respectively. In addition, the EC50 in the assay with A549 worked out at 400 nM; in the assay with PC-3, 100 nM; with HL-60, 30 nM.

On to `O=C(/C=C/c1cccc(-c2nc3ccccc3n2CCCc2ccccc2)c1)NO`, for which the IC50 on Histone deacetylase 8 was 25 nM; in assay [1], 20 nM. Moreover, the EC50 in the assay with A549 amounted to 12000 nM; in the assay with PC-3, 4000 nM; in the assay on HL-60, 1200 nM.
